This is an account of results in ChEMBL document CHEMBL1138635, “Myxopyronin B analogs as inhibitors of RNA polymerase, synthesis and biological evaluation” (Bioorg Med Chem Lett, 2004).

The subject of assay [1] is Escherichia coli. The assay can be described thus: Minimum inhibitory concentration against Escherichia coli. Type of assay: functional. An outline of the steps:
(§1)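 Growth inhibition by serial dilution. MIC reported in µg/mL as the average of triplicate measurements.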

For assay [2], the system named is Staphylococcus aureus. The assay can be described thus: Minimum inhibitory concentration against Staphylococcus aureus. Type of assay: functional. An outline of the steps: as §1
For assay [3], the system named is Escherichia coli. The assay can be described thus: Minimum inhibitory concentration against Escherichia coli (Tol C). Type of assay: functional. An outline of the steps:
as §1

Assay [4] deals with DNA-directed RNA polymerase subunit beta (Escherichia coli K-12) (UniProt P0A8V2). Description: In vitro percent inhibition against RNA polymerase of Escherichia coli in nucleotide coupled NADPH/pyrophosphate release assay at 10 uM. Type of assay: functional. In outline: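 E. coli RNA polymerase activity measured in a nucleotide-coupled NADPH/pyrophosphate release assay. NADPH was read by fluorescence (emission ~440 nm) rather than absorbance at 340 nm. For weaker inhibitors, percent inhibition was recorded at 10 µM instead of an IC50.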

Assay [5] deals with DNA-directed RNA polymerase subunit beta (Escherichia coli K-12, UniProt P0A8V2). The assay can be described thus: In vitro inhibitory activity against RNA polymerase of Escherichia coli. An outline of the steps: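 E. coli RNAP activity measured by a nucleotide-coupled assay that links pyrophosphate release to NADPH. NADPH was read by fluorescence (emission ~440 nm) instead of absorbance at 340 nm. IC50 was determined; for weak inhibitors, percent inhibition at 10 µM was reported instead. Selected compounds were also tested by radiolabeled nucleotide incorporation into RNA.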

Values after ≈ are worked out from the molar mass of the structure shown.

Sequence of DNA-directed RNA polymerase subunit beta (Escherichia coli K-12) (P0A8V2 whole entry, looked up): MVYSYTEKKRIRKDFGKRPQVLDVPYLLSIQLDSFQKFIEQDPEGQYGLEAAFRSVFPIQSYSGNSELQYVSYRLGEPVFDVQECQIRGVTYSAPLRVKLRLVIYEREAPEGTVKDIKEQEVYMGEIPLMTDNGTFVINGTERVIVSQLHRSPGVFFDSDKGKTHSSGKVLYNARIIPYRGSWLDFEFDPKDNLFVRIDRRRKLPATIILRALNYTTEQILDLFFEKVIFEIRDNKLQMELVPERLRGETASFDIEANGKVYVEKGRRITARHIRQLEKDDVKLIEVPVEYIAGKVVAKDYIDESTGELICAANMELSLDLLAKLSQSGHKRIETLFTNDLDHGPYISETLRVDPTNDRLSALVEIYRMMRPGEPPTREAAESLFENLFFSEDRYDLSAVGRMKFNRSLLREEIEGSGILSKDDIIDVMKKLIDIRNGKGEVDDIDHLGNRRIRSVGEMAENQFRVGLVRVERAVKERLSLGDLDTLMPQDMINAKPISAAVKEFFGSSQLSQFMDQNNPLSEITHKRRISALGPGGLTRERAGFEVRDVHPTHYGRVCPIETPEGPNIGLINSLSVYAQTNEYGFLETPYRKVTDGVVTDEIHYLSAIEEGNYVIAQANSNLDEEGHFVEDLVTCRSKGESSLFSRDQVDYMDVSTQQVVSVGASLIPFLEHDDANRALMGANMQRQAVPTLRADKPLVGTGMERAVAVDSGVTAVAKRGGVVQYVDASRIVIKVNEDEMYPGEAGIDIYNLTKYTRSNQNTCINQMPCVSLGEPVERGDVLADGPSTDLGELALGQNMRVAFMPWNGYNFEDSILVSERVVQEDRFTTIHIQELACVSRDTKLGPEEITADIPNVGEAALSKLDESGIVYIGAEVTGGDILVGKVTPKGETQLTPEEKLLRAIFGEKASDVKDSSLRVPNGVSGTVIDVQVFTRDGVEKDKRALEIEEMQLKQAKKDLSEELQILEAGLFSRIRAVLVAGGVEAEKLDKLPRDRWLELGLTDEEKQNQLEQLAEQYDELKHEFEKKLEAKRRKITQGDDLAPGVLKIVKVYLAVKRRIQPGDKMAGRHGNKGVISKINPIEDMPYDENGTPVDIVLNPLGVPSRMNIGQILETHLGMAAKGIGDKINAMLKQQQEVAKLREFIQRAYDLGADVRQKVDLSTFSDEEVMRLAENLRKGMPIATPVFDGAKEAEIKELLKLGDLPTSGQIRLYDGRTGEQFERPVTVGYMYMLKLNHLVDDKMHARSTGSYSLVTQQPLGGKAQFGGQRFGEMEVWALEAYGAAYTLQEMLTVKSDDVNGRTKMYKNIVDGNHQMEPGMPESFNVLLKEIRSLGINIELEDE
Sequence of DNA-directed RNA polymerase subunit beta (P0A8V2 whole entry): as the sequence (P0A8V2 whole entry, looked up) above

As to `CCCC/C(C)=C/C=C(\C)C(=O)c1c(O)cc(C(C)CCCC=O)oc1=O` (centres undefined), the MIC in assay [1], in assay [2] and in assay [3] was greater than 64 µg/mL each time. Moreover, the inhibition in assay [4] is less than 20%.
Regarding `CCCC/C(C)=C/C=C/C(=O)c1c(O)cc(C(C)CC/C=C/NC(=O)OC)oc1=O` (centres undefined), the minimum inhibitory concentration (MIC) in assay [1] was greater than 64 µg/mL; in assay [2], 64 µg/mL (≈ 153 µM); in assay [3] it was 32 µg/mL (≈ 76.6 µM). The inhibition in assay [4] was found to be 70%.
`CCCC/C(C)=C/C=C(\C)C(=O)c1c(O)cc(C(C)CC/C=C\NC(=O)OC)oc1=O` (centres undefined) showed an IC50 in assay [5] of 1.26 µM. In addition, the results for the MIC in assay [1], in assay [2] and in assay [3] were greater than 64 µg/mL, 4 µg/mL (≈ 9.27 µM) and 4 µg/mL (≈ 9.27 µM), respectively.
Regarding `CCCC/C(C)=C/C=C(\C)C(=O)c1c(O)cc(C(C)CCCCNC(=O)OC)oc1=O` (centres undefined), the IC50 in assay [5] is 4 µM. The MIC in assay [1] was greater than 64 µg/mL; in assay [2], 64 µg/mL (≈ 148 µM); in assay [3] it was 8 µg/mL (≈ 18.5 µM).
As to `CCCC/C(C)=C/CNC(=O)c1c(O)cc(C(C)CC/C=C/NC(=O)OC)oc1=O` (centres undefined), the minimum inhibitory concentration (MIC) in assay [1], in assay [2] and in assay [3] was greater than 64 µg/mL throughout. The inhibition in assay [4] was less than 20%.
Take `CCCC/C(C)=C/C=C(\C)C(=O)c1c(O)cc(C(C)Cc2ccc(NC(=O)OC)cc2)oc1=O` (centres undefined): the MIC in assay [1], in assay [2] and in assay [3] was greater than 64 µg/mL throughout. For the same compound, the inhibition in assay [4] was less than 20%.
Consider `CCCC/C(C)=C/C=C(\C)C(=O)c1c(O)cc(C(C)CC/C=C/NC(=O)OCCN2CCOCC2)oc1=O` (centres undefined), for which the MIC in assay [1], in assay [2] and in assay [3] was greater than 64 µg/mL in each case. For the same compound, in assay [4], the inhibition is less than 20%.
For `CCCC/C(C)=C/C=C(\C)C(=O)c1c(O)cc(C(C)Cc2cccc(NC(=O)OC)c2)oc1=O` (centres undefined), the MIC in assay [1], in assay [2] and in assay [3] was greater than 64 µg/mL in each case. The compound further showed an inhibition in assay [4] of less than 20%.
`CCC(=O)c1c(O)cc(C(C)CC/C=C/NC(=O)OC)oc1=O` (centres undefined): the MIC in assay [1], in assay [2] and in assay [3] was greater than 64 µg/mL each time. The same compound yielded an inhibition in assay [4] of less than 20%.
On to `CCCC/C(C)=C/C=C(\C)C(=O)c1c(O)cc(CCC/C=C/NC(=O)OC)oc1=O` [DESMETHYL MYXOPYRONIN B], for which the IC50 in assay [5] was found to be 0.34 µM. The MIC in assay [1] is greater than 64 µg/mL; in assay [2], 4 µg/mL (≈ 9.58 µM); in assay [3], 1 µg/mL (≈ 2.4 µM).
For `CCCC/C(C)=C/C=C(\C)C(=O)c1c(OC)cc(C(C)CC/C=C/NC(=O)OC)oc1=O` (centres undefined), in that order: 4.2 µM, greater than 64 µg/mL, greater than 64 µg/mL and greater than 64 µg/mL.
The corresponding values for `CCCC/C=C/C=C(\C)C(=O)c1c(O)cc(C(C)CC/C=C/NC(=O)OC)oc1=O` (centres undefined) are 1.04 µM, greater than 64 µg/mL, 16 µg/mL (≈ 38.3 µM) and 2 µg/mL (≈ 4.79 µM).
The compound `CCCC/C(C)=C/C=C(\C)C(=O)c1c(O)cc(C(C)CC/C=C/NC(=O)OC)oc1=O` (centres undefined) showed an IC50 in assay [5] of 0.92 µM. The values for the MIC in assay [1], in assay [2] and in assay [3] were greater than 64 µg/mL, 1 µg/mL (≈ 2.32 µM) and 2 µg/mL (≈ 4.63 µM), respectively.
Take `CCCC/C(C)=C/C=C(\C)C(=O)c1c(O)cc(C(C)CC/C=C/C(=O)OC)oc1=O` (centres undefined): the MIC in assay [1], in assay [2] and in assay [3] was greater than 64 µg/mL in each case. Further, the inhibition in assay [4] was less than 20%.
As to `CCCC/C(C)=C\C=C(\C)C(=O)c1c(O)cc(C(C)CC/C=C/NC(=O)OC)oc1=O` (centres undefined), the IC50 in assay [5] came to 2.5 µM. Further, the MIC in assay [1] was greater than 64 µg/mL; in assay [2], 16 µg/mL (≈ 37.1 µM); in assay [3] it was 16 µg/mL (≈ 37.1 µM).
Consider `CCCC/C(C)=C/C=C(\C)C(=O)c1c(O)cc(C(C)CC/C=C/NC(=O)OCCN(C)C)oc1=O` (centres undefined), for which the MIC in assay [1], in assay [2] and in assay [3] was greater than 64 µg/mL each time. In addition, the inhibition in assay [4] is less than 20%.
